Reference: ChEMBL document CHEMBL1806486, “Discovery and evaluation of 3-phenyl-1H-5-pyrazolylamine-based derivatives as potent, selective and efficacious inhibitors of FMS-like tyrosine kinase-3 (FLT3)” (Bioorg Med Chem, 2011)

Assays:
Aurora kinase A = biological target: T1, Aurora kinase A (Homo sapiens, UniProt O14965); test: Inhibition of recombinant GST-tagged Aurora A expressed in Sf9 insect cells after 90 mins by Kinase-Glo assay
T1 sequence (O14965 whole entry): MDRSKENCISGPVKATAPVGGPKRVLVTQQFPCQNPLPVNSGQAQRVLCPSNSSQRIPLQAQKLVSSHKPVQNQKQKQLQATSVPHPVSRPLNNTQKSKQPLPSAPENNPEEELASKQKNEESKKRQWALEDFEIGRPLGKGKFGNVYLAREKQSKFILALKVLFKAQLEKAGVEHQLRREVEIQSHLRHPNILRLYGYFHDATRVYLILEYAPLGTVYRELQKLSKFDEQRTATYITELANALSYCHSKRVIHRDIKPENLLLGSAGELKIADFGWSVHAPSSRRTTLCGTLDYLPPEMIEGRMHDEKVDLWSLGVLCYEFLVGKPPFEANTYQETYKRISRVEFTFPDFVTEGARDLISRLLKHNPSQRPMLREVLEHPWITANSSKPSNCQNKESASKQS
How it was run: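 GST-Aurora A kinase domain (S123–S401, 150 ng) from Sf9 cells. Buffer was 50 mM Tris-HCl pH 7.4 with 10 mM NaCl, 10 mM MgCl2, 0.01% BSA and 1 mM DTT. Kinase-Glo Plus was added for 20 min at 25 °C before the luminescence read.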

[1] = biological target: Vascular endothelial growth factor receptor 1 (Homo sapiens, UniProt P17948); test: Inhibition of recombinant GST-tagged VEGFR1 expressed in Sf9 insect cells after 120 mins by Kinase-Glo assay
Vascular endothelial growth factor receptor 1, sequence (P17948 whole entry, the tested form may be a part): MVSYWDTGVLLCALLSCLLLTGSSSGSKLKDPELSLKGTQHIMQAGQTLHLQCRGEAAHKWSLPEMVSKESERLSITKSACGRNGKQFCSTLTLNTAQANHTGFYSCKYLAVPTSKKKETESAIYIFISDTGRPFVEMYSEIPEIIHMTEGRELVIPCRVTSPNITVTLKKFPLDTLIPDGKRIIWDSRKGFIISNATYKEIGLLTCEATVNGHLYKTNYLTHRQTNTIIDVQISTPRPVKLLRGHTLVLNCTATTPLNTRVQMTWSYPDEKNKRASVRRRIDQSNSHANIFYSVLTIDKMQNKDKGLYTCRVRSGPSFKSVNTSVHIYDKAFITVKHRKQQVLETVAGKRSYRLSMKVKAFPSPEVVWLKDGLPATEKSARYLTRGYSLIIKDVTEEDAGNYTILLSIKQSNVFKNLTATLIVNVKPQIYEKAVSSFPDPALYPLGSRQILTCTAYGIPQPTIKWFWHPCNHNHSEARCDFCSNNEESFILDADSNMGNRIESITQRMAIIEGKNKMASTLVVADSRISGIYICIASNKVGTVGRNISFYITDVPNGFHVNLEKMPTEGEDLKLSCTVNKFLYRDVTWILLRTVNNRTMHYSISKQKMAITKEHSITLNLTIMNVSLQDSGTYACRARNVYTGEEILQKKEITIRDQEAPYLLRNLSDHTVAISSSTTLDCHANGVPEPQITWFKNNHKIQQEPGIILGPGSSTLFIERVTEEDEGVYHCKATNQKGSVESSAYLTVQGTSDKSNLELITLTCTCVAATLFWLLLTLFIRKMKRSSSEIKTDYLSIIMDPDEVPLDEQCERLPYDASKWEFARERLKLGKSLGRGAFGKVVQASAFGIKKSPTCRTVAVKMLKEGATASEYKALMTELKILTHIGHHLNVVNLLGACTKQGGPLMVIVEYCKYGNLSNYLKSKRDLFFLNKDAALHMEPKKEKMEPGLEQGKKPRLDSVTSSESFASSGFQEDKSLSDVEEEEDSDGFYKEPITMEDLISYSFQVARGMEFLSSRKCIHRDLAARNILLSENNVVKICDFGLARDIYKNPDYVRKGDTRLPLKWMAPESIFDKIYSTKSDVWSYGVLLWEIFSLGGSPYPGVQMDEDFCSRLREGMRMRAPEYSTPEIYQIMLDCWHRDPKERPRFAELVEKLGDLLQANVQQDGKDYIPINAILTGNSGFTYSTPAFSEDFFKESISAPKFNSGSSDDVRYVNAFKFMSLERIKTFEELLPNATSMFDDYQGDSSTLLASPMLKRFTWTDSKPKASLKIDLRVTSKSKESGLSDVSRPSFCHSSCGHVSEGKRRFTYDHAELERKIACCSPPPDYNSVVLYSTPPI
How it was run: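 GST-VEGFR1 (R781–I1338) or GST-VEGFR2 (V789–V1356) kinase domain, 50–100 ng, from Sf9 cells. Read-out was Kinase-Glo Plus luminescence.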

MOLM-13 = test: Antiproliferation activity against human MOLM13 cells expressing FLT3 mutation assessed as cell viability after 72 hrs by MTS method; format: functional; conditions: MOLM-13, 72 h
[2] = biological target: T2, Vascular endothelial growth factor receptor 2 (Homo sapiens, UniProt P35968); test: Inhibition of recombinant GST-tagged VEGFR2 expressed in Sf9 insect cells after 120 mins by Kinase-Glo assay; format: cell-based
T2 sequence (P35968 whole entry, the tested form may be a part): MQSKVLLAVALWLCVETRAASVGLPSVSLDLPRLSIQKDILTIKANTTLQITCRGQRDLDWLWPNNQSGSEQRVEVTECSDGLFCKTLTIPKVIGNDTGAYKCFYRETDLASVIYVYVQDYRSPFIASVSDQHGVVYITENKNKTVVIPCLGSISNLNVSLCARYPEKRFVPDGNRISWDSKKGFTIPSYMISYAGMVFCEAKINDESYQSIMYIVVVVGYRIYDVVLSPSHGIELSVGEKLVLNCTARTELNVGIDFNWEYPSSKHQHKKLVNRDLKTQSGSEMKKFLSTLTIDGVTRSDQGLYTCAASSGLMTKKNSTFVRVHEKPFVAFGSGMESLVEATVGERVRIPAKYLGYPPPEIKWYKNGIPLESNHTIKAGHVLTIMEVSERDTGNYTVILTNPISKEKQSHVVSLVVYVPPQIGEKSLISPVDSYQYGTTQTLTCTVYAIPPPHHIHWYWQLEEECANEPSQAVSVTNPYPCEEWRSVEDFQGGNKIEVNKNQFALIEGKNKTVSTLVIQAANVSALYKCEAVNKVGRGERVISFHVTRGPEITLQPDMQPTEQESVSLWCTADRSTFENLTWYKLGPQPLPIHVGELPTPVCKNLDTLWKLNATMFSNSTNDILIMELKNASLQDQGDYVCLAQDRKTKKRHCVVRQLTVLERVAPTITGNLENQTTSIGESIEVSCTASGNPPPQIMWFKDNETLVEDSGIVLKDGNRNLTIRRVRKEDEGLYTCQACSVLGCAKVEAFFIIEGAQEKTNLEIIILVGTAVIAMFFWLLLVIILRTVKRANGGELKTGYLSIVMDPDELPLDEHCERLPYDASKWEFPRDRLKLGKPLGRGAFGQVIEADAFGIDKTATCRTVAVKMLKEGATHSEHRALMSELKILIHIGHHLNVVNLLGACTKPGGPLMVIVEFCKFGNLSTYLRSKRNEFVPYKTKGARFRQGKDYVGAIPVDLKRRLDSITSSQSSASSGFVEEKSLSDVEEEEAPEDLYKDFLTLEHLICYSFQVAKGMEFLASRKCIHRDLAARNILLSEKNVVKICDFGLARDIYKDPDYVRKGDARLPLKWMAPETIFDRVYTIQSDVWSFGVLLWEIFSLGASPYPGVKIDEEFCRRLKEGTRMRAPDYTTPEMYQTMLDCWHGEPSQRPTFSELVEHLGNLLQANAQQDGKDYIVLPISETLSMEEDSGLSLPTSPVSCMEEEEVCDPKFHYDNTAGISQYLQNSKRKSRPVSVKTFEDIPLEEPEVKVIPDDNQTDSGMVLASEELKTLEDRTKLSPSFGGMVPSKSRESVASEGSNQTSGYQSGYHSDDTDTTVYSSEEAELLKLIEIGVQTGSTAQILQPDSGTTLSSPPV

[3] = biological target: T3, Receptor-type tyrosine-protein kinase FLT3 (Homo sapiens, UniProt P36888); test: Inhibition of GST-tagged FLT3 expressing wild type kinase domain expressed in Sf9 insect cells after 4 hrs by Kinase-Glo assay
T3 sequence (P36888 whole entry): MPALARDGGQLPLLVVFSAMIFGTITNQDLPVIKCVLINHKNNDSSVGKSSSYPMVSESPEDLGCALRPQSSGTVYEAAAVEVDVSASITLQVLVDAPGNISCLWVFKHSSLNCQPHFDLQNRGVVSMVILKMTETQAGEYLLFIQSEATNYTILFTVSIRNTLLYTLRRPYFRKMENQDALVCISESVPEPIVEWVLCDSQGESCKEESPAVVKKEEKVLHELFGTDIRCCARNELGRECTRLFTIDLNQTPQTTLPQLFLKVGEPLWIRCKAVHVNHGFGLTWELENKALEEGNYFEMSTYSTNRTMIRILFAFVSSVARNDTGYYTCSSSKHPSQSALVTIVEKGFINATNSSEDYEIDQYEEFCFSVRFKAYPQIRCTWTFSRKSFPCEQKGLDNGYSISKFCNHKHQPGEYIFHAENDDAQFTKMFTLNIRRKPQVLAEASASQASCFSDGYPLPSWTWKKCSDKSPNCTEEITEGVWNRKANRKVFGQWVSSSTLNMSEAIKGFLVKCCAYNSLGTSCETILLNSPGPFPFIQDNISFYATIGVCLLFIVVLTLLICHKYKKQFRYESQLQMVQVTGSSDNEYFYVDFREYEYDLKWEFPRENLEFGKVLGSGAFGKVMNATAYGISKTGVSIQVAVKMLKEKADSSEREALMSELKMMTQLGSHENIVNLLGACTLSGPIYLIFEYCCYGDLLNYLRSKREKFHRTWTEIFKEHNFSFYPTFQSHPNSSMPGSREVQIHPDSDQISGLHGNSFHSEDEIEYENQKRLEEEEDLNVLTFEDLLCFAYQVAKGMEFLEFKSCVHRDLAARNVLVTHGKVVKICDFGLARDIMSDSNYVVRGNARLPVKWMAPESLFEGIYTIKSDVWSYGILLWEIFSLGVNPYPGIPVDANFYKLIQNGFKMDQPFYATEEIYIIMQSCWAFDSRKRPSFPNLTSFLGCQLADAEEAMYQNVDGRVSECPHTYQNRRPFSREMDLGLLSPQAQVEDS

Mus musculus [4] = test: Toxicity in athymic nu/nu nude mouse assessed as lethality at 50 mg/kg, iv for continuous 5 days; format: organism-based; parameters: dose 50 mg/kg, route intravenous; conditions: in vivo, 120 h
[5] = Volume of distribution at steady state in Sprague-Dawley rat at 5 mg/kg, iv; format: ADME, organism-based; parameters: dose 5 mg/kg, route intravenous; conditions: in vivo, read-out: Vdss
[6] = AUC (0 to infinity) in Sprague-Dawley rat at 5 mg/kg, iv; format: ADME, organism-based; parameters: time infinity, dose 5 mg/kg, route intravenous; conditions: plasma
Mus musculus [7] = test: Toxicity in normal mouse assessed as reduction of body weight at 50 mg/kg, iv for continuous 5 days; conditions: in vivo, 120 h
[8] = Clearance in Sprague-Dawley rat at 5 mg/kg, iv; format: ADME, organism-based; parameters: dose 5 mg/kg, route intravenous; conditions: in vivo
[9] = Half life in Sprague-Dawley rat at 5 mg/kg, iv; format: ADME, organism-based; parameters: dose 5 mg/kg, route intravenous; conditions: in vivo
[10] = biological target: Aurora kinase A (Homo sapiens) (UniProt O14965); test: Inhibition of recombinant GST-tagged Aurora A expressed in Sf9 insect cells at 1 uM after 90 mins by Kinase-Glo assay
[11] = biological target: Receptor-type tyrosine-protein kinase FLT3 (Homo sapiens) (UniProt P36888); test: Inhibition of GST-tagged FLT3 expressing wild type kinase domain expressed in Sf9 insect cells at 1 uM after 4 hrs by Kinase-Glo assay
[12] = biological target: T2, Vascular endothelial growth factor receptor 2; test: Inhibition of recombinant GST-tagged VEGFR2 expressed in Sf9 insect cells at 1 uM after 120 mins by Kinase-Glo assay
[13] = Antiproliferation activity against human RS4:11 cells expressing wild type FLT3 after 72 hrs by MTS method; format: functional; conditions: RS4-11, 72 h
MV4-11 = test: Antiproliferation activity against FLT3/ITD harboring human MV4-11 cells after 72 hrs by MTS method; format: functional; conditions: MV4-11, 72 h
K562 = test: Antiproliferation activity against human K562 cells expressing wild type BCR/ABL after 72 hrs by MTS method; format: functional; conditions: K562, 72 h
MOLT-4 = test: Antiproliferation activity against human MOLT4 after 72 hrs by MTS method; format: functional; conditions: MOLT-4, 72 h

| Structure (SMILES) | IC50 (Aurora kinase A) [µM] | IC50 [1] [µM] | GI50 (MOLM-13) [µM] | IC50 [2] [µM] | IC50 [3] [µM] | further results |
| --- | --- | --- | --- | --- | --- | --- |
| CC(C)S(=O)(=O)Nc1cccc(-c2cc(NC(=O)c3ccc(N4CCN(C)CC4)cc3)[nH]n2)c1 | > 1 | > 1 | 0.044 | > 1 | 0.16 |  |
| O=C(Nc1cc(-c2cccc(NS(=O)(=O)c3ccccc3)c2)n[nH]1)c1ccc(OCCN2CCCC2)cc1 | 1.17 | 0.27 | 0.025 | 0.2 | 0.007 | Activity (Mus musculus [4]): Toxic; Vd [5]: 10.7 L/kg; AUC(0-inf) [6]: 3940 ng·h/mL; Activity (Mus musculus [7]): Toxic; clearance [8]: 22.3 mL/min/kg; half-life [9]: 9.9 h |
| CCCS(=O)(=O)Nc1cccc(-c2cc(NC(=O)c3ccc(N4CCN(C)CC4)cc3)[nH]n2)c1 | 1.64 | 2.61 | 0.056 | 2.72 | 0.1 |  |
| CN1CCN(c2ccc(C(=O)Nc3cc(-c4ccc(NS(=O)(=O)c5ccccc5)cc4)n[nH]3)cc2)CC1 |  |  | 0.05 |  | 0.59 |  |
| CN1CCN(c2ccc(C(=O)Nc3cc(-c4cccc(N)c4)n[nH]3)cc2)CC1 |  |  | 0.077 |  | 0.014 |  |
| CN1CCN(c2ccc(C(=O)Nc3cc(-c4cccc(NC(=O)Nc5ccccc5)c4)n[nH]3)cc2)CC1 |  |  | 0.15 |  | 0.02 |  |
| Cc1ccc(S(=O)(=O)Nc2cccc(-c3cc(NC(=O)c4ccc(N5CCN(C)CC5)cc4)[nH]n3)c2)cc1 |  | > 1 | 0.024 | > 1 | 0.015 | inhibition [10]: 50% |
| COc1ccc(S(=O)(=O)Nc2cccc(-c3cc(NC(=O)c4ccc(N5CCN(C)CC5)cc4)[nH]n3)c2)cc1 | > 1 | 0.42 | 0.05 | 0.16 | 0.09 |  |
| CN1CCN(c2ccc(C(=O)Nc3cc(-c4cccc(NS(=O)(=O)c5ccccc5)c4)n[nH]3)cc2)CC1 | 0.34 | 0.21 | 0.012 | 0.13 | 0.013 | Activity (Mus musculus [4]): Toxic; Vd [5]: 15.5 L/kg; AUC(0-inf) [6]: 551 ng·h/mL; Activity (Mus musculus [7]): Toxic; clearance [8]: 102 mL/min/kg; half-life [9]: 4.5 h |
| CN1CCN(c2ccc(C(=O)Nc3cc(-c4cccc(NS(=O)(=O)c5ccc(Cl)cc5)c4)n[nH]3)cc2)CC1 | 4.99 | 0.57 | 0.074 | > 1 | 0.12 |  |
| O=C(Nc1cc(-c2cccc(NS(=O)(=O)c3ccccc3)c2)n[nH]1)c1cccc(N2CCOCC2)c1 | > 1 | > 1 | 0.26 | > 1 | > 1 |  |
| O=C(O)c1ccc(C(=O)Nc2cc(-c3cccc(NS(=O)(=O)c4ccccc4)c3)n[nH]2)cc1 |  |  |  |  |  | inhibition [11]: 61% |
| O=C(Nc1cc(-c2cccc(NS(=O)(=O)c3ccccc3)c2)n[nH]1)c1ccc(OCCN2CCOCC2)cc1 |  | > 1 | 0.072 | > 1 | 0.07 | inhibition [10]: 50% |
| CN1CCN(c2cccc(C(=O)Nc3cc(-c4cccc(NS(=O)(=O)c5ccccc5)c4)n[nH]3)c2)CC1 | 0.85 | > 1 | 0.19 | 0.41 | 0.065 |  |
| O=C(Nc1cc(-c2cccc(NS(=O)(=O)c3ccccc3)c2)n[nH]1)c1ccc(N2CCOCC2)cc1 | 0.39 | > 1 | 0.1 | 0.45 | 0.029 |  |
| Cc1nc(NCCCN2CCOCC2)cc(Nc2cc(-c3cccc(NS(=O)(=O)c4ccccc4)c3)n[nH]2)n1 | 0.68 | > 1 | 0.38 |  | 0.01 | inhibition [12]: 55% |
| Cc1nc(Nc2cc(-c3cccc(NS(=O)(=O)c4ccccc4)c3)n[nH]2)cc(N2CCN(CCO)CC2)n1 | 0.17 | > 1 | 0.024 | 0.14 | 0.05 |  |
| O=C(Nc1cc(-c2cccc(NS(=O)(=O)c3ccccc3)c2)n[nH]1)c1ccc(C(F)(F)F)cc1 |  |  |  |  | > 1 |  |
| CCS(=O)(=O)Nc1cccc(-c2cc(NC(=O)c3ccc(N4CCN(C)CC4)cc3)[nH]n2)c1 | > 1 | > 1 | 0.033 | > 1 | 0.36 |  |
| CN1CCN(c2ccc(C(=O)Nc3cc(-c4cccc(NS(=O)(=O)c5cccc(Cl)c5)c4)n[nH]3)cc2)CC1 | 1.71 | 0.04 | 0.039 | 0.25 | 0.008 |  |
| CCCCS(=O)(=O)Nc1cccc(-c2cc(Nc3cc(N4CCN(C)CC4)nc(C)n3)[nH]n2)c1 | > 1 | > 1 | 0.16 | > 1 | 0.11 |  |
| CNC(=O)c1cc(Oc2ccc(NC(=O)Nc3ccc(Cl)c(C(F)(F)F)c3)cc2)ccn1 [SORAFENIB] |  |  |  |  |  | GI50 [13]: 9.4 µM; GI50 (MV4-11): 0.03 µM; GI50 (K562): 6.2 µM; GI50 (MOLT-4): 9 µM |
| CN1CCN(c2ccc(C(=O)Nc3cc(-c4cccc(NC(=O)c5ccccc5)c4)n[nH]3)cc2)CC1 |  |  | 0.21 |  | 0.27 |  |
| Cc1nc(NCCN2CCOCC2)cc(Nc2cc(-c3cccc(NS(=O)(=O)c4ccccc4)c3)n[nH]2)n1 | > 1 | > 1000 | 0.46 | > 1 | 0.06 |  |
| Cc1cccc(S(=O)(=O)Nc2cccc(-c3cc(Nc4cc(N5CCN(C)CC5)nc(C)n4)[nH]n3)c2)c1 | > 1 | > 1 | 0.078 | > 1 | 0.12 |  |
| O=C(Nc1cc(-c2cccc(NS(=O)(=O)c3ccccc3)c2)n[nH]1)c1cccc(C(F)(F)F)c1 |  |  |  |  | > 1 |  |
| O=C(O)c1cccc(C(=O)Nc2cc(-c3cccc(NS(=O)(=O)c4ccccc4)c3)n[nH]2)c1 |  |  |  |  |  | inhibition [11]: 56% |
| Cc1cccc(S(=O)(=O)Nc2cccc(-c3cc(NC(=O)c4ccc(N5CCN(C)CC5)cc4)[nH]n3)c2)c1 | 0.43 | 0.14 | 0.016 | 0.07 | 0.007 | Activity (Mus musculus [4]): Toxic; Vd [5]: 2.6 L/kg; AUC(0-inf) [6]: 1200 ng·h/mL; Activity (Mus musculus [7]): Toxic; clearance [8]: 67.4 mL/min/kg; half-life [9]: 1.7 h |
| O=C(Nc1cc(-c2cccc(NS(=O)(=O)c3ccccc3)c2)n[nH]1)c1ccccc1 |  |  |  |  |  | inhibition [11]: 54% |
